Bioassay records as filed in PubChem.
Ins promoter up – MIN6 insulin promoter up-regulation; 190,000 tested, 0.3% active; MIN6 insulin promoter-GFP reporter, high-content imaging; active compounds read high; AID 1625; z-score at 5 µM;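 active means z-score above 3 at 5 µM with at least 500 cells counted in the well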
Insulin prom inh – TRM-6 insulin promoter activity inhibition; TRM-6 cells (human fetal islet line), insulin promoter-eGFP reporter, imaging; reporter expression induced with tamoxifen; inhibition, % at 2 µM; 130,000 tested, 0.9% active; AID 1273;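 active means inhibition above the mean plus 3 SD, with well images judged a real hit on visual review, cut at about 60% in these data, passing the limit was not always enough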
RBBP9 inh – blocks human serine hydrolase RBBP9 | O75884 | recombinant RBBP9, FP-Rh probe fluorescence polarization | inhibition, % at 7.94 µM | 220,000 tested, 0.2% active;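 active means inhibition above the campaign mean of all tested compounds plus 3 SD, cut at about 14% in these data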;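 further: plate controls were DMSO wells with RBBP9 for no effect and wells lacking RBBP9 protein for full effect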
Target sequence (O75884 whole entry, looked up): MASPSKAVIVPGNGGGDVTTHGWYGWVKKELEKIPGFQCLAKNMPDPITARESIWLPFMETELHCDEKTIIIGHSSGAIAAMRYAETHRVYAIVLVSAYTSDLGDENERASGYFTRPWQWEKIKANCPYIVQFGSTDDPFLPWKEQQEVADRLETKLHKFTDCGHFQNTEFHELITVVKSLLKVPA
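Controls: DMSO-treated enzyme wells and wells lacking RBBP9 | Material: RBBP9 protein | Technique: Fluorescence polarization | Replication: Single well per compound, no replicates | Buffer or medium: Tris-NaCl-Pluronic buffer, pH 8.0 | Timing: 30 min compound preincubation, 45 min probe labeling, 25 °C | Read-out basis: Percent inhibition from mP, scaled between DMSO and no-protein wells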
Hsp70 activator – transcriptional activators of Hsp70; HeLa Hsp70 promoter luciferase reporter, luminescence; scaled: vehicle 0, proteasome-inhibitor control 100%; activation, % at 10 µM; 200,000 tested, 0.04% active;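 active means activation above the mean across all tested compounds plus 3 SD, cutoff set per campaign, cut at about 5.5% in these data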;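 further: 100% = MG132 at 30 µM as the positive control and 0% = DMSO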
Wee1 stabilizer – human Wee1 degradation inhibition, primary screen. P30291. HeLa Luc-Wee1K328M stability, luciferase luminescence; 100% = proteasome inhibitor MG132 effect. reporter increase, % at 5 µM. 220,000 tested, 1.2% active;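 active means activation above the mean of all tested compounds plus 3 SD, set per screening run, cut at about 8.8% in these data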;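 further: cells exposed to compound for 20 h before luminescence read; 0% = DMSO alone and 100% = MG132 at 30 µM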
Mdm2 ligase inh – inhibitors of human Mdm2 E3 ubiquitin ligase; cell-based MDM2 ubiquitination luciferase reporter, 2 h; 0 = plate control, 100 = twice control, blank-subtracted; Q00987; 210,000 tested, 0.11% active; signal enhancement, % at 5 µM;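 active means signal enhancement of 30% or more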;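 further: luminescence tracks abundance of the self-degrading MDM2-luciferase fusion protein; higher signal means inhibition of MDM2 E3 ligase activity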
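Assay system: stable mammalian line carrying autodegrading MDM2–luciferase fusion reporter; amount: 2000 cells seeded into each well; buffer or medium: DMEM; benchmarks: plate control and blank wells; signal: luciferase luminescence; timing: 2 h compound exposure at 37 °C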
Starred values were filed as active, the others as inactive; . = no result given. A selection: hits, their analogues and other compounds. The true share with any hit is near 2.2%.

SMILES	Ins promoter up	Insulin prom inh	RBBP9 inh	Hsp70 activator	Wee1 stabilizer	Mdm2 ligase inh
O=C(COc1ccc(Oc2ccccc2)cc1)NCc1cn2ccccc2n1	-1.7	-18	-3	0	10*	7
COc1ccc(/C=C(\C#N)C(=O)OCC(=O)Nc2c(C)cccc2C(C)C)cc1	3.4*	25	-8	0	0	.
Cc1ccc(NC(=O)C2CC(=O)n3c(nc4ccccc43)N2)cc1Cl (stereo not given)	-0.43	73*	1	0	-2	-1
Cc1c(C(=O)NCc2n[nH]c(=S)n2-c2ccc(F)cc2)cccc1[N+](=O)[O-]	0.05	15	-2	0	2	-90
O=C(CSc1nnc(-c2ccncc2)n1-c1ccc(Cl)cc1)N1CCOCC1	0.3	-2	-10	0	1	1
Cc1cc(N)n2ncc(-c3ccc(Cl)cc3)c2n1	-0.55	32	5	1	0	-16
CCOc1c(C)cc(-c2ncccc2O)cc1C	-0.62	82*	5	0	-3	-3
O=C(N/N=C/c1cc([N+](=O)[O-])c(N2CCOCC2)cc1N1CCOCC1)c1cccnc1	-1.4	69*	0	0	-1	-6
O=C(O)CCCN1C(=O)/C(=C/c2ccc(-c3nc4ccccc4s3)o2)SC1=S	0.77	0	2	0	2	-9
CCn1c2ccccc2c2cc(N=C3SC(CC(=O)Nc4ccccc4)C(=O)N3C)ccc21 (stereo not given)	.	-7	-5	0	17*	6
Cc1cc(C)c(C(=O)Cn2nc(C)c([N+](=O)[O-])c2C)cc1C	-0.06	-17	-5	0	10*	-5
C/C(CC(=O)NCCN1CCOCC1)=N\NC(=O)c1ccncc1	-0.08	.	-9	.	2	-23
Cc1cc(N2CCCCC2)nc2ccccc12	-1.5	33	-8	0	2	-7
COc1ccc(C(=O)C(C)Oc2cccc(NC(=O)c3cccc([N+](=O)[O-])c3)c2)cc1 (stereo not given)	-0.52	24	-4	0	0	2
Cc1cc(NC(=O)c2cc3n(n2)C(C(F)(F)F)CC(c2ccco2)N3)no1 (stereo not given)	-0.3	.	-5	0	9.9*	-13
COc1cc2cc(CN(C(=O)NC3CCCCC3)C3CCCC3)c(=O)[nH]c2cc1OC	0.83	.	-5	0	8.8*	-4
COc1ccc(-c2csc(Nc3ccc(C)cn3)n2)cc1	0.57	.	-5	0	9.6*	.
CC(C)(C)c1nnc(NC(=O)CN2C(=O)C3C4C=CC(C4)C3C2=O)s1 (stereo not given)	0.24	75*	-4	0	-1	19
COc1ccc(C2=C(N)c3ccccc3C2=O)cc1	0.83	71*	-2	0	4	-16
COc1ccc(C(=O)N[C@H](C(=O)Nc2nc3ccccc3[nH]2)C(C)C)cc1	1.2	.	-3	2	9.0*	-27
Cc1nnc(SCC(=O)Nc2ccccc2)[nH]c1=O	1.2	31	-1	0	-3	-13
O=C(O)CCCCCN1C(=O)/C(=C\c2ccc(-c3ccc(Cl)cc3)o2)SC1=S	4.2*	.	4	.	2	3
COc1ccc(N2CCN(c3ccc(N4C(=O)COCC4=O)cc3[N+](=O)[O-])CC2)cc1	-0.17	-4	-1	0	-2	-11
CCc1ccccc1NC(=O)c1ccc([N+](=O)[O-])s1	-1.1	-111	-9	0	-4	-15
Cn1c(C(=O)N2CCC(C(=O)N3CCN(Cc4ccc5c(c4)OCO5)CC3)CC2)cc2sccc21	4.7*	50	6	0	0	-11
SMILES	Ins promoter up	Insulin prom inh	RBBP9 inh	Hsp70 activator	Wee1 stabilizer	Mdm2 ligase inh
O=C(NCCc1ccc(F)cc1)N1CCOCC1	0.36	83*	-7	0	3	-5
CC1=C(C#N)CCC(=O)N1Cc1ccc(C)cc1	0.58	-40	-4	0	1	-9
CC1CCCCN1CCn1c(=S)[nH]c2cc3c(cc2c1=O)OCO3 (stereo not given)	-1.3	25	-5	0	-2	-17
Cc1c(C(=O)NCC2COc3ccccc3O2)oc2ccc(S(=O)(=O)N3CCOCC3)cc12 (stereo not given)	-1.6	39	-7	0	9.1*	-19
CCOc1ccc2c(c1)S/C(=C\c1cccs1)C(=O)N2	0.03	.	-8	.	9.0*	.
O=C1c2ccccc2C(=O)N1CNc1ccccc1	0.1	8	6	0	14*	3
NC(N)=Nc1nc(CCN2C(=O)c3ccccc3C2=O)cs1	.	6	2	0	6	-17
Cc1cccc(-n2ncc3c(Nc4c(C)n(C)n(-c5ccccc5)c4=O)ncnc32)c1	0.42	100*	-6	0	-2	-8
CCN(CC)S(=O)(=O)c1ccc(NC(=O)Cn2c(=O)sc3ccccc32)cc1	-0.12	-475	-6	0	9.2*	12
Cc1ccc(C2=NNC(c3cccc(F)c3)S2)cc1 (stereo not given)	.	-25	-7	0	15*	-82
C#CCOCCOCCOCCNc1nc(N2CCN(C(=O)[C@H](CCCCN)n3cc([C@@H](N)CC(C)C)nn3)CC2)nc(N2CCN(C(=O)[C@H](CCCCN)n3cc([C@@H](N)CC(C)C)nn3)CC2)n1	-0.8	.	3	0	-1	.
O=C(CSc1ccsc1[N+](=O)[O-])NCc1ccccc1	.	.	-5	0	0	-2
O=C(O)c1ccc(S(=O)(=O)c2ccc3c(c2)C(=O)N(CC2CCCO2)C3=O)cc1 (stereo not given)	-0.37	-71	-3	0	-2	-18
Nc1nc(-c2cccnc2)nn1C(=O)COc1ccccc1	-0.12	-72	-4	-1	2	-1
CCOC(=O)c1ccc(NC(=O)CC2S/C(=N/N=C/c3c[nH]c4ccccc34)NC2=O)cc1 (stereo not given)	-0.2	25	9	0	4	-3
O=C(NN=C1C2CC3CC(C2)CC1C3)c1cccs1	.	63	1	0	9.5*	.
Cc1ccccc1NC(=S)c1nc2ccccc2[nH]1	-0.92	97*	-7	0	0	-14
O=C(CN1C(=O)C2C3C=CC(C3)C2C1=O)Nc1ccc(S(=O)(=O)N2CCCCC2)cc1 (stereo not given)	.	-20	-1	0	1	5
Cc1cccc(-n2c(SCC(=O)NCc3ccc4c(c3)OCO4)nc3ccccc3c2=O)c1	-0.21	-38	-4	0	3	-1
CCc1nn(-c2ccccc2)c(N)c1C#N	-0.29	60*	-9	0	0	3
COc1ccccc1-c1cc(SC)c(C#N)c(=O)o1	-0.05	-26	-9	0	-5	36*
O=C(O)c1cc(-c2ccco2)nc2ccc(Br)cc12	0.23	77*	-7	0	6	-4
CC(C)OCc1c(C(=O)Nc2nccs2)oc2ccccc12	-0.01	-58	-1	0	11*	-2
CCCn1c(=N)n(CCOc2ccc(OC)cc2)c2ccccc21	-4.8	-11	-8	0	2	6
Clc1ccc(-n2c(SCc3nc4ccccc4[nH]3)nnc2-c2ccncc2)cc1	-0.21	36	-3	0	-3	0
CCCn1c(-c2ccc(OC)cc2)nc2ccccc21	-4.7	.	-5	0	2	-3
